The values below come from ChEMBL document CHEMBL3797069, “Betulin Derivatives Effectively Suppress Inflammation in Vitro and in Vivo” (J Nat Prod, 2016).

Test [1] has as its system J774. The test can be described thus: Antiinflammatory activity against mouse J774 cells assessed as inhibition of LPS-induced iNOS expression after 24 hrs by Western blot analysis. The class given is functional, cell-based. The settings on record: J774, 24 h. Summed up:
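Murine J774 macrophages in DMEM with 10% heat-inactivated FBS, grown 72 h to confluence, then given LPS plus compound in fresh medium for 24 h. Cells washed in ice-cold PBS and lysed; 20 μg protein per lane on Western blot for iNOS, with β-actin as loading control and chemiluminescent detection. Values relative to LPS-only cells; mean ± SEM, n = 4.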
Background: In western blotting, separated proteins are transferred to a membrane and probed.

Test [2] concerns J774. Put plainly: Antiinflammatory activity in mouse J774 cells assessed as inhibition of LPS-induced iNOS expression measured as remaining protein levels at 10 uM after 24 hrs by Western blot analysis. The class given is functional. Summed up:
(§1)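 Murine J774 macrophages were grown 72 h to confluence in DMEM with 10% heat-inactivated FBS at 37 °C, 5% CO2. Compound was added in fresh medium with LPS for 24 h. Cells were lysed, and 20 μg protein was immunoblotted for COX-2 or iNOS with actin as the loading control, detected by chemiluminescence. n = 4, mean ± SEM versus LPS alone.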

For test [3], the system named is J774. The test can be described thus: Inhibition of LPS-induced iNOS mRNA levels in mouse J774 cells after 6 hrs by qRT-PCR method. The class given is functional, cell-based. In a few lines: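 Activated J774 cells received compound at 10 μM alongside LPS. At 3, 6 or 24 h, total RNA was extracted and iNOS, IL-6 or MCP-1 mRNA was measured by TaqMan quantitative RT-PCR (40 cycles, 95 °C/60 °C) in duplicate. Levels came from a standard curve and were normalized to GAPDH. n = 4 versus LPS only.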
(In general: Quantitative PCR measures a nucleic acid by following its amplification.)

For test [4], the system named is J774. Put plainly: Antiinflammatory activity against mouse J774 cells assessed as inhibition of LPS-induced MCP-1 production measured as remaining MCP-1 levels at 10 uM after 24 hrs by ELISA. Type of test: functional. Summed up:
(§2)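 J774 macrophages were grown 72 h to confluence, then exposed to LPS with compound at 10 μM in fresh medium for 24 h. IL-6 and MCP-1 in the culture medium were quantified by ELISA. n = 4, mean ± SEM relative to LPS-only cells.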
Background: In an ELISA, binding on a coated surface is turned into a signal by an enzyme label.

Test [5] concerns J774. The test can be described thus: Antiinflammatory activity against mouse J774 cells assessed as inhibition of LPS-induced IL-6 production measured as remaining IL-6 levels at 10 uM after 24 hrs by ELISA. Type of test: functional. Summed up:
as §2

The subject of test [6] is J774. Put plainly: Antiinflammatory activity in mouse J774 cells assessed as inhibition of LPS-induced nitric oxide production measured as remaining nitric oxide levels at 10 uM by Griess assay. Type of test: functional. Summed up: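 Confluent J774 monolayers were treated with LPS plus compound at 10 μM in fresh medium, 24 h. NO was read as accumulated nitrite in the medium by Griess reaction. n = 4, mean ± SEM versus cells cultured with LPS only.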

In test [7] the test system is J774. The test can be described thus: Antiinflammatory activity against mouse J774 cells assessed as inhibition of LPS-induced COX-2 expression measured as remaining protein levels at 10 uM after 24 hrs by Western blot analysis. Type of test: functional. Summed up:
as §1

Activity calls are given as the source filed them. The calls are words filed in the database; no cut-off is given here.

Usually IC50 stands for the concentration that gives 50% inhibition. For the molecule `C=C(C)[C@@H]1CC[C@]2(C(N)=O)CC[C@]3(C)[C@H](CC[C@@H]4[C@@]5(C)Cc6cnoc6C(C)(C)[C@@H]5CC[C@]43C)[C@@H]12`, the IC50 with J774 [1] was found to be 300 nM. Further, the results for the Activity in the test with J774 [2], in the test on J774 [4] and with J774 [7] were 8.3%, 57.6% and 105.5%, respectively. Further, the inhibition entry in the test on J774 [3] is “inactive”. Also, in the test with J774 [5], the “Remaining IL-6 level (% of LPS-only)” value is on record as 90.9%. Moreover, in the test on J774 [6], the “Remaining nitric oxide level (% of LPS-only control)” value was found to be 66.5%.

Regarding `C=C(C)[C@@H]1CC[C@]2(C(=O)O)CC[C@]3(C)[C@H](CC[C@@H]4[C@@]5(C)CC[C@H](O)C(C)(C)[C@@H]5CC[C@]43C)[C@@H]12` [BETULINIC ACID], the figures for the Activity with J774 [2], in the test with J774 [4] and with J774 [7] were 57.6%, 98.5% and 96%, respectively. Moreover, in the test on J774 [5], the “Remaining IL-6 level (% of LPS-only)” value is listed as 66.1%. For the same molecule, the “Remaining nitric oxide level (% of LPS-only control)” value in the test with J774 [6] turned out to be 69%.

For `CC1(C)CC[C@]23CC[C@]4(C)[C@H](CC[C@@H]5[C@@]6(C)Cc7c([nH]c8ccccc78)C(C)(C)[C@@H]6CC[C@]54C)[C@H]2C1OC3`, the Activity in the test on J774 [2] is 94.5%; with J774 [4], 96.2%; with J774 [7], 94.8%. In addition, the “Remaining IL-6 level (% of LPS-only)” value with J774 [5] is given as 92.1%. Also, the “Remaining nitric oxide level (% of LPS-only control)” value in the test with J774 [6] came to 96.5%.

As for `C=C(C)[C@@H]1CC[C@]2(C(=O)O)CC[C@]3(C)[C@H](CC[C@@H]4[C@@]5(C)Cc6nccnc6C(C)(C)[C@@H]5CC[C@]43C)[C@@H]12`, the IC50 in the test on J774 [1] is 300 nM. The inhibition result with J774 [3] was “inactive”.

Consider `C=C(C)[C@@H]1CC[C@]2(C(=O)O)CC[C@]3(C)[C@H](CC[C@@H]4[C@@]5(C)CC6OC(C)(C)OC6C(C)(C)[C@@H]5CC[C@]43C)[C@@H]12` (stereo partly specified), for which the Activity in the test on J774 [2] turned out to be 40.7%; in the test with J774 [4], 87%; in the test on J774 [7], 117.4%. In addition, the “Remaining IL-6 level (% of LPS-only)” value in the test with J774 [5] came out at 131.7%. In the test on J774 [6], the “Remaining nitric oxide level (% of LPS-only control)” value is 75.2%.

In the case of `C=C(C)[C@@H]1CC[C@]2(/C=N/O)CC[C@]3(C)[C@H](CC[C@@H]4[C@@]5(C)CC[C@H](O)C(C)(C)[C@@H]5CC[C@]43C)[C@@H]12`, in the test on J774 [1], the IC50 stood at 300 nM. For the same molecule, the Activity is reported as 6.2% in the test with J774 [2], 136.9% in the test with J774 [4] and 127% in the test on J774 [7]. In addition, the inhibition entry with J774 [3] was “inactive”. For the same molecule, in the test with J774 [5], the “Remaining IL-6 level (% of LPS-only)” value came out at 98.3%. The “Remaining nitric oxide level (% of LPS-only control)” value in the test with J774 [6] amounted to 31.3%.

With `C=C(C)[C@@H]1CC[C@]2(C(=O)O)CC[C@]3(C)[C@H](CC[C@@H]4[C@@]5(C)Cc6c([nH]c7ccc(OC)cc67)C(C)(C)[C@@H]5CC[C@]43C)[C@@H]12`, the Activity in the test with J774 [2] came to 95.1%; with J774 [4] it was 73.1%; with J774 [7], 162.6%. In addition, the “Remaining IL-6 level (% of LPS-only)” value with J774 [5] came out at 123.5%. Further, in the test with J774 [6], the “Remaining nitric oxide level (% of LPS-only control)” value was determined as 97.5%.

With `C=C(C)[C@@H]1CC[C@]2(C(=O)O)CC[C@]3(C)[C@H](CC[C@@H]4[C@@]5(C)Cc6c([nH]c7ccccc67)C(C)(C)[C@@H]5CC[C@]43C)[C@@H]12`, the values for the Activity in the test with J774 [2], in the test with J774 [4] and in the test on J774 [7] were 66.6%, 83.4% and 140.9%, respectively. For the same molecule, the “Remaining IL-6 level (% of LPS-only)” value in the test with J774 [5] amounted to 108.9%. Also, in the test with J774 [6], the “Remaining nitric oxide level (% of LPS-only control)” value is on record as 79.5%.

With `C=C(C)[C@@H]1CC[C@]2(C(=O)O)CC[C@]3(C)[C@H](CC[C@@H]4[C@@]5(C)C[C@H](O)[C@H](O)C(C)(C)[C@@H]5CC[C@]43C)[C@@H]12`, the Activity in the test with J774 [2] is reported as 63.6%; in the test on J774 [4], 68.3%; in the test with J774 [7], 93.4%. In addition, the “Remaining IL-6 level (% of LPS-only)” value in the test on J774 [5] is on record as 70.7%. In the test with J774 [6], the “Remaining nitric oxide level (% of LPS-only control)” value is reported as 71.4%.

Take `C=C(C)[C@@H]1CC[C@]2(C=O)CC[C@]3(C)[C@H](CC[C@@H]4[C@@]5(C)Cc6cnoc6C(C)(C)[C@@H]5CC[C@]43C)[C@@H]12`: the Activity in the test with J774 [2] is on record as 57.5%; with J774 [4], 102.1%; in the test with J774 [7], 49.6%. In addition, the “Remaining IL-6 level (% of LPS-only)” value in the test on J774 [5] came to 91.4%. Moreover, the “Remaining nitric oxide level (% of LPS-only control)” value in the test with J774 [6] is 113.1%.

For `C=C(C)[C@@H]1CC[C@]2(CO)CC[C@]3(C)[C@H](CC[C@@H]4[C@@]5(C)CC[C@H](O)C(C)(C)[C@@H]5CC[C@]43C)[C@@H]12` [BETULIN], the values for the Activity in the test with J774 [2], with J774 [4] and in the test with J774 [7] were 63.4%, 206.5% and 175.1%, respectively. The “Remaining IL-6 level (% of LPS-only)” value in the test on J774 [5] was 133.9%. Further, the “Remaining nitric oxide level (% of LPS-only control)” value in the test on J774 [6] was determined as 47.9%.

With `CCC(=O)OC[C@]12CC[C@]3(C(C)C)C1=C1[C@H](C[C@@H]4[C@@]5(C)CC[C@H](OC(=O)CC)C(C)(C)[C@@H]5CC[C@@]4(C)[C@]1(C)CC2)n1c(=O)n(C)c(=O)n13`, the Activity in the test on J774 [2] was found to be 50.5%; in the test on J774 [4], 80.3%; in the test with J774 [7], 43%. The “Remaining IL-6 level (% of LPS-only)” value in the test with J774 [5] was found to be 60%. Also, in the test on J774 [6], the “Remaining nitric oxide level (% of LPS-only control)” value is 55.7%.

`CC1(C)CC[C@]23CC[C@]4(C)[C@H](CC[C@@H]5[C@@]6(C)Cc7c([nH]c8ccc(F)cc78)C(C)(C)[C@@H]6CC[C@]54C)[C@H]2C1OC3`: the Activity in the test on J774 [2] amounted to 83.9%; with J774 [4], 108.5%; in the test on J774 [7] it was 91.8%. In addition, the “Remaining IL-6 level (% of LPS-only)” value in the test with J774 [5] was 99.3%. Moreover, the “Remaining nitric oxide level (% of LPS-only control)” value in the test on J774 [6] is 122.6%.

`C=C(C)[C@@H]1CC[C@]2(C(N)=O)CC[C@]3(C)[C@H](CC[C@@H]4[C@@]5(C)Cc6nccnc6C(C)(C)[C@@H]5CC[C@]43C)[C@@H]12`: the Activity is recorded as 34.9% in the test on J774 [2], 79.4% in the test with J774 [4] and 89.9% with J774 [7]. The “Remaining IL-6 level (% of LPS-only)” value in the test with J774 [5] turned out to be 82.8%. In the test with J774 [6], the “Remaining nitric oxide level (% of LPS-only control)” value was 111.9%.

For `C=C(C)[C@@H]1CC[C@]2(C(=O)O)CC[C@]3(C)[C@H](CC[C@@H]4[C@@]5(C)CCC(=O)C(C)(C)[C@@H]5CC[C@]43C)[C@@H]12` [BETUNOLIC ACID], the Activity with J774 [2] is recorded as 38.3%; in the test on J774 [4], 118%; with J774 [7], 107.1%. The “Remaining IL-6 level (% of LPS-only)” value in the test on J774 [5] came to 87.1%. For the same molecule, the “Remaining nitric oxide level (% of LPS-only control)” value with J774 [6] is on record as 45.3%.
